Consider 17 compounds from PubChem BioAssay.

A number with no mark means an inactive call. Inconclusive results are not listed. Active and inactive are the calls of the source.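 Rule for the calls, unless noted: active = viability at or below 27.92% in each of two runs, the all-compound median minus 4 SD; inconclusive = no clear call, values can overlap the other calls; inactive = the rest.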

Experiment [1] is described as follows: S. cerevisiae growth inhibition in permissive medium (OD615), pilot counter-assay for S. cerevisiae lifespan shortening project, permissive growth control (AID 705;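 active = growth inhibition above 25% in both replicates, a cutoff set 3 SD above the mean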). As to conditions: OD615, 24 h, at 10 µM, hits give high values. In a few lines: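 Test system: Saccharomyces cerevisiae strain carrying genetically modified DeaD replicative-lifespan system; buffer or medium: SC raffinose/galactose permissive medium; dosing: one dose 10 µM, DMSO 0.25% final; times: 24 h exposure, 30 °C; measured by: OD at 615 nm; read-out basis: growth inhibition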

Experiment [2] is described as follows: S. cerevisiae growth inhibition in restrictive medium, OD615, pilot screen, restrictive growth control, yeast lifespan reduction project (AID 706;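 active = growth inhibition above a set limit, 3 SD over mean compound inhibition, in both replicates, cut at about 43% in these data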;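 note: modified DeaD lifespan yeast strain shifted to restrictive glucose medium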). As to conditions: OD615, 48 h, at 10 µM, hits give high values. In a few lines:
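material = engineered S. cerevisiae DeaD strain | buffer or medium = glucose-based CSMM-D restrictive medium | dosing = one concentration, 10 µM final, 0.25% DMSO | schedule = 4 h pre-growth plus 48 h compound exposure, 30 °C | detection = OD615 absorbance reading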

Experiment [3] can be described thus: doxorubicin toxicity protection in MRP-1 cells – H69AR cells, CellTiter-Glo, duplicate, MRP-1 activator project, pilot screen (AID 807;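 active = viability increase at or above a cutoff of the median across tested compounds plus 3 SD, cut at about 8.5% in these data, passing the limit was not always enough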;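 note: compound pretreatment 18-22 h then 72 h combined with doxorubicin; 0% = doxorubicin alone and 100% = vehicle without doxorubicin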). The conditions noted are these: H69AR viability with doxorubicin, CellTiter-Glo luminescence; at 10 µM; hits give high values.
A short description of experiment [4]: viability of HCT116 without oncogenic beta-catenin – human colon tumor cells, pilot screen (AID 823;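 active = cell viability at or below a set limit in both duplicate runs, the limit being the all-compound median minus 4 SD, cut at about 23% in these data, passing the limit was not always enough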;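 note: 0% = wells killed by 20 µM Hyamine and 100% = untreated DMSO cell wells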). The conditions noted are these: HCT116 beta-catenin knockout viability, CellTiter-Glo, 60 h; at 10 µM; hits give low values.
Experiment [5] can be described thus: viability of PTEN-null HCT116 cells – cell-based, HCT116 clonal line, CellTiter-Glo, pilot screen (AID 824).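 Note: 0% = 20 µM Hyamine control and 100% = vehicle cell control.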 The conditions noted are these: HCT116 PTEN-deleted viability, 60 h, at 10 µM, hits give low values.
Experiment [6] can be described thus: RAM pathway blockade in budding yeast – dse1pr::URA3 reporter, 5-FOA selection, pilot screen (AID 869;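 active = inhibition over a set limit, the all-compound mean plus 3 SD, in both replicate runs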;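 note: 0% = DMSO wells with no growth and 100% = 10 µM 1-NA-PP1 with full growth; RAM network block rescues cells from 5-FOA so hits raise OD615 growth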). As to conditions: S. cerevisiae dse1pr::URA3 5-FOA growth, OD615, 2 d; at 10 µM; hits give high values; strain carries analog-sensitive mutant Cbk1 kinase.
Experiment [7] in a line: RAM signaling pathway blockade in yeast – S. cerevisiae, Pdr1DBD-CYC8 efflux-inhibited sensitized strain, primary screen (AID 1298;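 active = RAM network inhibition above 8.4% in each of two replicates, 3 SD over the compound average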;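 note: 0% = DMSO untreated cells without growth and 100% = 10 µM 1-NA-PP1 full growth; higher means more yeast growth rescued from 5-FOA killing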). As to conditions: S. cerevisiae cbk1-as DSE1-URA3 strain, 5-FOA growth OD615, 2 d; at 50 µM; hits give high values.

In the case of `CCCOc1nc2c(c(=O)n(C)c(=O)n2C)n1CCC`, the growth inhibition in experiment [1] is -7.2%; in experiment [2], -10.2%. In addition, in experiment [3], the viability increase was -2.13%. The viability in experiment [4] was 82.2%; in experiment [5], 86.6%. Besides, the inhibition in experiment [6] is 1.4%. In experiment [7], the RAM network inhibition is -0.88%.
In the case of `Cn1c(Cn2c(=O)sc3ccccc32)nnc1SCC(=O)Nc1cccc(Cl)c1`, the growth inhibition is -3.44% in experiment [1] and -16.1% in experiment [2]. In addition, the viability increase in experiment [3] was -0.83%. Besides, the viability in experiment [4] is 99.6%; in experiment [5] it was 98.8%. The inhibition in experiment [6] is 2.58%. In addition, the RAM network inhibition in experiment [7] is 2.23%.
Consider `O=C(Nc1nnc(-c2cccs2)o1)c1ccco1`, for which the growth inhibition in experiment [1] was -0.7%; in experiment [2], -3.64%. Also, in experiment [3], the viability increase was -4.39%. In addition, the results for the viability in experiment [4] and in experiment [5] were 93.8% and 89.8%, respectively. In experiment [6], the inhibition is 0.34%. Also, the RAM network inhibition in experiment [7] is -2.19%.
With `Cc1ccc(CNC(=O)CS(=O)Cc2nc(-c3cccs3)oc2C)cc1` (centres undefined), the growth inhibition in experiment [1] was 13.6%; in experiment [2] it was 57.4% (active). Moreover, the viability increase in experiment [3] was -2.97%. The figures for the viability in experiment [4] and in experiment [5] were 90.5% and 92.7%, respectively. The inhibition in experiment [6] is 1.67%. Further, the RAM network inhibition in experiment [7] is 2.88%.
For the compound `Cc1cc(C(=O)NCc2ccc3c(c2)OCO3)n(-c2ccccc2)n1`, the growth inhibition is -8.49% in experiment [1] and -5.84% in experiment [2]. Also, the viability increase in experiment [3] is -0.01%. For the same compound, the viability is 92.2% in experiment [4] and 96.3% in experiment [5]. Also, the inhibition in experiment [6] was 0.985%. Also, in experiment [7], the RAM network inhibition was 4.44%.
`CCOC(=O)c1c(C)oc2cc(Br)c(OC(=O)N3CCOCC3)cc12`: the growth inhibition in experiment [1] is -10.9%; in experiment [2], -3.17%. The viability increase in experiment [3] was -0.62%. In addition, the values for the viability in experiment [4] and in experiment [5] were 88% and 88.8%, respectively. The inhibition in experiment [6] was 0.13%. The RAM network inhibition in experiment [7] was 1.4%.
Regarding `CCOC(=O)c1cccc(NC(=O)Cn2cc3c(n2)CCC(C)C3)c1` (centres undefined), the growth inhibition in experiment [1] is 4.72%; in experiment [2], 17.6%. For the same compound, the viability increase in experiment [3] is -0.48%. Moreover, the viability is 101% in experiment [4] and 92.3% in experiment [5]. In addition, the inhibition in experiment [6] is 1.12%. Besides, the RAM network inhibition in experiment [7] is 0.81%.
Take `COc1ccc(N2C(=O)C3CCCN3C2c2ccc(Cl)cc2)cc1` (centres undefined): the growth inhibition is -6.21% in experiment [1] and -6.83% in experiment [2]. Besides, the viability increase in experiment [3] is -2.6%. For the same compound, the viability is 101% in experiment [4] and 95.5% in experiment [5]. Moreover, in experiment [6], the inhibition is 1.7%. Besides, in experiment [7], the RAM network inhibition is 2.27%.
For the compound `COc1cc(NC(=O)c2cc(C(C)C)on2)cc(OC)c1OC`, the growth inhibition is -12.3% in experiment [1] and 14.9% in experiment [2]. Moreover, in experiment [3], the viability increase was -1.85%. Further, the viability is 95.2% in experiment [4] and 94.5% in experiment [5]. Further, the inhibition in experiment [6] was -0.755%. Moreover, the RAM network inhibition in experiment [7] is -0.99%.
For the compound `Cc1cc(N2CCCc3ccccc32)n2ncnc2n1`, the growth inhibition in experiment [1] is -2.53%; in experiment [2], -1.67%. For the same compound, in experiment [3], the viability increase was -1.21%. Further, the viability in experiment [4] was 97.9%; in experiment [5] it was 105%. Besides, the inhibition in experiment [6] was 0.97%. In addition, the RAM network inhibition in experiment [7] was 0.93%.
As to `CCOc1ccccc1C(=O)Nc1nnc(C(C)C)s1`, the growth inhibition in experiment [1] was 3%; in experiment [2], -2.61%. Further, the viability increase in experiment [3] was -4.41%. The viability was 98.1% in experiment [4] and 91.5% in experiment [5]. The inhibition in experiment [6] was 0.55%. In experiment [7], the RAM network inhibition was 2.24%.
Consider `CCCn1c(NCc2ccc(N(C)C)cc2)nc2ccccc21`, for which the growth inhibition in experiment [1] was -11.6%; in experiment [2] it was -8.42%. Besides, the viability increase in experiment [3] was -1.82%. In addition, the viability in experiment [4] was 70.8%; in experiment [5], 70.9%. The inhibition in experiment [6] is 0.405%. In addition, the RAM network inhibition in experiment [7] is 5.4%.
Regarding `COc1cc(C(=O)Nc2ccc(N(C)C)cc2)cc(OC)c1OC`, the growth inhibition in experiment [1] was -13.9%; in experiment [2], -11.7%. In addition, the viability increase in experiment [3] is -5.23%. Further, the figures for the viability in experiment [4] and in experiment [5] were 82.2% and 82.9%, respectively. Also, the inhibition in experiment [6] is 1.14%. Further, the RAM network inhibition in experiment [7] is 2.49%.
In the case of `COc1ccc(-n2c3c(cc(C(=O)Nc4ccc5c(c4)C(=O)NC5=O)c2=O)C(=O)CCC3)cc1`, the growth inhibition in experiment [1] was -7.19%; in experiment [2] it was -10.4%. Further, the viability increase in experiment [3] is 0.08%. The viability in experiment [4] and in experiment [5] was 102% each time. The inhibition in experiment [6] is 1.77%. In experiment [7], the RAM network inhibition was 3.06%.
For the compound `O=C(O)c1ccccc1C(=O)NCC(O)COCC1CC=CCC1` (centres undefined), the growth inhibition was -14.5% in experiment [1] and -16.2% in experiment [2]. The viability increase in experiment [3] was -1.89%. Moreover, the viability in experiment [4] was 101%; in experiment [5] it was 100%. The inhibition in experiment [6] was 1.33%. Further, in experiment [7], the RAM network inhibition is 3.55%.
With `CCN1CCN(C(=O)Nc2ccc(Cc3ccc(NC(=O)N4CCN(CC)CC4)cc3)cc2)CC1`, the results for the growth inhibition in experiment [1] and in experiment [2] were -9.89% and -9.14%, respectively. In experiment [3], the viability increase was -2.42%. The figures for the viability in experiment [4] and in experiment [5] were 78.3% and 86.7%, respectively. Also, the inhibition in experiment [6] was 1.72%. The RAM network inhibition in experiment [7] is 2.65%.
Consider `Cc1cc(C)nc(SCC(=O)Oc2ccc3oc(=O)cc(C)c3c2)n1`, for which the growth inhibition is -15.6% in experiment [1] and -10.1% in experiment [2]. Moreover, the viability increase in experiment [3] was -3.67%. For the same compound, the viability in experiment [4] was 97%; in experiment [5] it was 95.4%. Further, the inhibition in experiment [6] was 1.63%. In experiment [7], the RAM network inhibition is 3.39%.
